Results collected from several papers.
Protocols differ between the studies behind these lines.
CDK4 with cyclin D1: Cyclin-dependent kinase 4, with cyclin D1 (CDK4, Homo sapiens, UniProt P11802)
CDK4 with cyclin D3: Cyclin-dependent kinase 4, with cyclin D3 (CDK4, Homo sapiens, UniProt P11802)
CDK4: Cyclin-dependent kinase 4 (CDK4, Homo sapiens, UniProt P11802)

SMILES	target	observed	action	technique	tested at	quantity	value
C=CC(=O)N1CCC([C@@H]2CCNc3c(C(N)=O)c(-c4ccc(Oc5ccccc5)cc4)nn32)CC1	CDK4 with cyclin D1	enzyme activity	inhibitor	–	1 µM	inhibition	0%
C[C@]1(O)CCCN(c2nc(Nc3ccc(S(=O)(=O)N[C@H]4CC[C@H](CN5CCN(c6ccc(C7CCC(=O)NC7=O)cc6F)CC5)CC4)cc3Cl)ncc2C(F)(F)F)C1 (some centres unmarked)	CDK4 with cyclin D1	binding	–	competition with immobilised ligand	1 µM	remaining binding	91%
CN1CCN(C(=O)c2ccc(NC(=O)Nc3ccc(N(C)c4ccnc(Nc5ccc(CS(C)(=O)=O)cc5)n4)cc3)cc2)CC1	CDK4 with cyclin D3	binding	–	–	1 µM	remaining binding	89%
CC(C)S(=O)(=O)c1ccc2nccc(Nc3ccc4sc(C5CCCC5)nc4c3)c2c1	CDK4 with cyclin D3	enzyme activity	inhibitor	–	1 µM	activity vs control	102%
CCCCC(=O)Nc1ccc(-c2ccc3ncn(CCC)c(=O)c3c2)cn1	CDK4	binding	–	competition with immobilised ligand	0.5 µM	remaining binding	100%
CNS(=O)(=O)c1ccc(Nc2ncc(C(F)(F)F)c(N3CCC[C@](C)(O)C3)n2)c(C)c1	CDK4	binding	–	competition with immobilised ligand	1 µM	remaining binding	71%
CC#CC(=O)N1CCC[C@H]1c1nc(-c2ccc(C(=O)Nc3ccccn3)cc2)c2c(N)nccn12	CDK4	enzyme activity	inhibitor	–	1 µM	inhibition	0%
C[C@]1(O)CCCN(c2nc(Nc3ccc(S(=O)(=O)N[C@H]4CC[C@H](CN5CCN(c6ccc(C7CCC(=O)NC7=O)cc6F)CC5)CC4)cc3F)ncc2C(F)(F)F)C1 (some centres unmarked)	CDK4 with cyclin D3	binding	–	competition with immobilised ligand	1 µM	remaining binding	96%
C1=C/COCc2cc(ccc2OCCN2CCCC2)Nc2nccc(n2)-c2cccc(c2)COC/1	CDK4 with cyclin D1	binding	–	–	0.1 µM	remaining binding	48%
COc1ccc2[nH]c3c4[nH]c5ccc(OC)cc5c4c4c(c3c2c1)C(=O)NC4=O	CDK4 with cyclin D3	binding	–	–	1 µM	remaining binding	74%
CO[C@@H]1[C@H](N(C)C(=O)c2ccccc2)C[C@H]2O[C@]1(C)n1c3ccccc3c3c4c(c5c6ccccc6n2c5c31)C(=O)NC4	CDK4 with cyclin D1	enzyme activity	inhibitor	–	1 µM	inhibition	4%
